Measurements reported in ChEMBL document CHEMBL1152618, “PET-compatible endothelin receptor radioligands: synthesis and first in vitro and in vivo studies” (Bioorg Med Chem, 2009).
Values belong to the compound of their own block, whether it stands above or below them.

Experiments:
[1] = biological target: T1, Endothelin receptor type B (Mus musculus, UniProt P48302); experiment: Displacement of [125I]ET1 from endothelin B receptor in DBA mouse microsomes; set-up: species or system Microsome
T1 sequence (P48302 whole entry): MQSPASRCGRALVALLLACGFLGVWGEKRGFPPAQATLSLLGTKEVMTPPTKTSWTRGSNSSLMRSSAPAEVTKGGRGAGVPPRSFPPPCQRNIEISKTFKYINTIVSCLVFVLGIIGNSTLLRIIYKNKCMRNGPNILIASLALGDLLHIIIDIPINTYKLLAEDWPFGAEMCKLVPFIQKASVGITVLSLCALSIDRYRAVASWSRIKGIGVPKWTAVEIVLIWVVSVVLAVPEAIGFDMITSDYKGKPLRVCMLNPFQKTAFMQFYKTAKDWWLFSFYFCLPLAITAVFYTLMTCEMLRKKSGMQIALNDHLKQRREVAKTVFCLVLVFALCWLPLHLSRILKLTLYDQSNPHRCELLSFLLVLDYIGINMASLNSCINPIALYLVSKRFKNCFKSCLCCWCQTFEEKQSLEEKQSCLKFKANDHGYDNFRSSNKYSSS
Outline: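 Ventricular microsomes from DBA mice were prepared by homogenization and differential centrifugation in EDTA/HEPES/benzamidine buffers (pH 7.4). 10 µg membranes were incubated with 40 pM [125I]ET-1 and competitor (10 pM–100 µM) in Tris-HCl/154 mM NaCl/ascorbic acid (pH 7.4) at 37 °C for 4 h. Samples were filtered on GF/B and gamma counted. A two-site nonlinear fit gave the low-affinity IC50, which was converted to Ki by Cheng–Prusoff (KD 208 pM).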

[2] = Biodistribution in C57BL/6 mouse duodenal content assessed as drug uptake index at 0.3 to 1 mmol/kg, iv after 30 mins; format: ADME, organism-based; details: in vivo, 0.5 h, in the assay text read “0.3 to 1 nmol/kg” for “0.3 to 1 mmol/kg”
Outline: (§1)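 Adult C57BL/6 mice (male and female, 25–30 g), tail-vein cannulated under isoflurane/N2O/O2, allowed ~1 h recovery, conscious under light restraint. [18F]tracer 0.2–2.0 MBq (0.3–1.0 nmol/kg) given as iv bolus. Killed by iv pentobarbitone 200 mg/kg at 30 min. Duodenal contents were moved directly into weighed vials, and duodenal wall was blotted. Gamma counting. Uptake index = (cpm/g tissue)/(cpm injected/g body weight).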

[3] = Biodistribution in C57BL/6 mouse duodenal wall content assessed as drug uptake index at 0.3 to 1 mmol/kg, iv after 30 mins; format: ADME, organism-based; details: in vivo, 0.5 h, in the assay text read “0.3 to 1 nmol/kg” for “0.3 to 1 mmol/kg”; outline: as §1
[4] = tested on: Plasma; experiment: Protein binding in Wistar rat plasma at 19 MBq; format: ADME, cell-free
Outline: (§2)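 Plasma from one anesthetized male Wistar rat (350 g), taken by cardiac puncture and stored at −20 °C overnight. 0.5 ml samples were incubated with 19 MBq [18F]tracer at 37 °C for 1, 2.5, 20 and 60 min. Protein was precipitated with ice-cold acetonitrile and centrifuged. Pellet and supernatant radioactivity were measured for protein binding. Supernatant was analyzed by gradient radio-RP-HPLC (C18, water/acetonitrile with 0.1% TFA).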

[5] = tested on: Plasma; experiment: Stability in Wistar rat plasma assessed as compound remaining at 19 MBq; format: ADME, cell-free; outline: as §2
[6] = tested on: Rattus norvegicus; experiment: Stability in Wistar rat assessed as compound remaining at 40 MBq, iv after 2.5 mins; format: ADME, organism-based; details: in vivo
Outline: (§3)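 Single rat given 40 MBq [18F]tracer as an iv tail-vein bolus. Blood (600–800 µl) was drawn from a tail-artery catheter at 2.5, 10, 20 and 60 min and centrifuged to plasma. Proteins were precipitated with ice-cold acetonitrile. Supernatant was spiked with 10 µg unlabeled reference and analyzed by radio-RP-HPLC.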

[7] = tested on: Rattus norvegicus; experiment: Stability in Wistar rat assessed as compound remaining at 40 MBq, iv after 10 mins; format: ADME, organism-based; details: in vivo; outline: as §3
[8] = tested on: Plasma; experiment: Stability in C57BL/6 mouse plasma assessed as compound remaining after 5 mins; format: ADME, cell-free
Outline: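 C57BL/6 mice (adult, both sexes) were prepared as for biodistribution and given [18F]tracer as a 100 µl tail-vein bolus. Killed by iv pentobarbitone at 5 or 20 min. Cardiac blood was centrifuged, and plasma from two mice was pooled. After acetonitrile protein precipitation, supernatant was spiked with 10 µg unlabeled reference and analyzed by radio-RP-HPLC.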

[9] = Drug level in C57BL/6 mouse bile at 6.6 MBq, iv after 3 to 4 mins; format: ADME, organism-based; details: in vivo
Outline: (§4)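 Female C57BL/6 mice (22–23 g) under isoflurane 2% anesthesia with tail-vein catheters were imaged two at a time in a quadHIDAC small-animal PET scanner. [18F]tracer (6.6 MBq in 100 µl, saline flush) was injected 30 s after acquisition start. List-mode data were collected for 2 h and reconstructed iteratively. Radioactivity (cps/ml) was read from ROIs over organs in five coronal planes.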

[10] = Drug level in C57BL/6 mouse urine at 6.6 MBq, iv after 5 to 60 mins; format: ADME, organism-based; details: in vivo; outline: as §4
[11] = tested on: Plasma; experiment: Stability in plasma assessed as compound remaining after 20 mins

Compound: COc1cc(CC2=C(c3ccc4c(c3)OCO4)C(=O)OC2(O)c2ccc(OCCF)cc2)cc(OC)c1OC (stereo unspecified)
Ki [1]: 98 nM

Compound: COc1ccc(C2(O)OC(=O)C(c3ccc4c(c3)OCO4)=C2Cc2cc(OC)c(OC)c(OCC[18F])c2)cc1 (stereo unspecified)
Drug uptake [2]: 33
Drug uptake [3]: 9
PPB [4]: 4.6%
Stability [5]: Stable
Stability [6]: Stable
Stability [7]: Stable
Stability [8]: Stable
Drug uptake [9]: 6000 cps/ml
Drug uptake [10]: 200 cps/ml
Stability [11]: Stable

Compound: COc1ccc(C2(O)OC(=O)C(c3ccc4c(c3)OCO4)=C2Cc2cc(OC)c(OC)c(OCCF)c2)cc1 (stereo unspecified)
Ki [1]: 240 nM

Compound: COc1ccc(C2(O)OC(=O)C(c3ccc4c(c3)OCO4)=C2Cc2cc(OC)c(OC)c(OCCBr)c2)cc1 (stereo unspecified)
Ki [1]: 170 nM

Compound: COc1cc(CC2=C(c3ccc4c(c3)OCO4)C(=O)OC2(O)c2ccc(OCCOS(=O)(=O)c3ccc(C)cc3)cc2)cc(OC)c1OC (stereo unspecified)
Ki [1]: 96 nM

Results, then the compound that gave them:

Ki [1]: 1.26 nM
Compound: COc1ccc(C2(O)OC(=O)C(c3ccc4c(c3)OCO4)=C2Cc2cc(OC)c(OC)c(OCCOS(=O)(=O)c3ccc(C)cc3)c2)cc1 (stereo unspecified)

Ki [1]: 72 nM
Compound: COc1cc(CC2=C(c3ccc4c(c3)OCO4)C(=O)OC2(O)c2ccc(OCCBr)cc2)cc(OC)c1OC (stereo unspecified)
